From ChEMBL document CHEMBL4706523, “Targeting topoisomerase II with trypthantrin derivatives: Discovery of 7-((2-(dimethylamino)ethyl)amino)indolo[2,1-b]quinazoline-6,12-dione as an antiproliferative agent and to treat cancer” (Eur J Med Chem, 2020)
≈ marks a conversion by molar mass, not a printed value. Calls of active or inactive are those of the source. The calls are words filed in the database; no cut-off is given here.

Columns and labels:
[1] = biological target: T1, DNA topoisomerase 2-alpha (Homo sapiens, UniProt P11388); test: Inhibition of human DNA topoisomerase 2alpha assessed as suppression of decatenation using catenated kinetoplast DNA as substrate up to 250 uM measured after 30 mins by SYBR safe DNA staining based staining-based agarose gel electrophoresis method; conditions: dose microM <=250, time 30.0 min
Outline: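 Human topoII α decatenation kit reaction, with compound or DMSO vehicle at 5% DMSO final. Incubated 30 min at 37°C, products resolved on 1% agarose with SYBR safe stain. IC50 from four-parameter nonlinear regression, mean ± SD of two independent assays. Tested up to 250 μM.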

[2] = biological target: T1, DNA topoisomerase 2-alpha; test: Inhibition of human DNA topoisomerase 2alpha assessed as suppression of decatenation using catenated kinetoplast DNA as substrate measured after 30 mins by SYBR safe DNA staining based staining-based agarose gel electrophoresis method
Outline: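 Human topoII α decatenation kit reaction, with compound or DMSO vehicle at 5% DMSO final. Incubated 30 min at 37°C, products resolved on 1% agarose with SYBR safe stain. IC50 from four-parameter nonlinear regression, mean ± SD of two independent assays.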

[3] = system: CCRF-CEM; test: Antiproliferative activity against human CCRF-CEM cells assessed as reduction in cell viability after 72 hrs by eosin exclusion dye based light microscopic method; type: functional; conditions: for IC50: 72 h; for GI50: time 72 hrs
Outline: (§1)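 Suspension leukaemia lines grown in RPMI with 4.5 g/L glucose, 2 mM glutamine, penicillin/streptomycin and 10% heat-inactivated FBS (HL-60 in 20% FBS). Seeded at 0.25x10⁶ cells/mL (Jurkat, CCRF-CEM, CEM/C2) or 0.125x10⁶ cells/mL (HL-60). Treated 72h at 0–64 μM, 37°C, 5% CO₂. Viable cells counted by eosin exclusion in a Bürker chamber, normalised to untreated cells. IC50 from non-linear regression, at least triplicate.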

[4] = Solubility of compound in water; type: physicochemical
Outline: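 Samples were stirred for 24 h at 25°C, centrifuged, and supernatants filtered through 0.45 μm PTFE and diluted. Concentration was taken from UV absorbance against a four-point calibration line in PBS with 2% DMSO, and reported as μg/mL.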

[5] = biological target: T1, DNA topoisomerase 2-alpha; test: Potency index, ratio of etoposide IC50 to test compound IC50 for inhibition of human DNA topoisomerase 2alpha
[6] = system: Jurkat; test: Antiproliferative activity against human Jurkat cells assessed as reduction in cell viability after 72 hrs by eosin exclusion dye based light microscopic method; type: functional; outline: as §1
[7] = system: CEM/C2; test: Antiproliferative activity against human CEM/C2 cells assessed as reduction in cell viability after 72 hrs by eosin exclusion dye based light microscopic method; type: functional; outline: as §1
[8] = system: HL-60; test: Antiproliferative activity against human HL-60 cells assessed as reduction in cell viability after 72 hrs by eosin exclusion dye based light microscopic method; type: functional; outline: as §1
[9] = species on record: Homo sapiens; test: Selectivity ratio of IC50 for antiproliferative activity against human CCRF-CEM cells to IC50 for antiproliferative activity against human Jurkat cells; type: cell-based
[10] = species on record: Homo sapiens; test: Selectivity ratio of IC50 for antiproliferative activity against human CCRF-CEM cells to IC50 for antiproliferative activity against human MCF7 cells; type: cell-based
[11] = species on record: Homo sapiens; test: Selectivity ratio of IC50 for antiproliferative activity against human CEM/C2 cells to IC50 for antiproliferative activity against human Jurkat cells; type: cell-based
[12] = species on record: Homo sapiens; test: Selectivity ratio of IC50 for antiproliferative activity against human CEM/C2 cells to IC50 for antiproliferative activity against human MCF7 cells; type: cell-based
[13] = species on record: Homo sapiens; test: Selectivity ratio of IC50 for antiproliferative activity against human HL-60 cells to IC50 for antiproliferative activity against human Jurkat cells; type: cell-based
[14] = species on record: Homo sapiens; test: Selectivity ratio of IC50 for antiproliferative activity against human HL-60 cells to IC50 for antiproliferative activity against human MCF7 cells; type: cell-based
[15] = species on record: Homo sapiens; test: Selectivity ratio of IC50 for antiproliferative activity against human HT-29 cells to IC50 for antiproliferative activity against human Jurkat cells; type: cell-based
[16] = species on record: Homo sapiens; test: Selectivity ratio of IC50 for antiproliferative activity against human HT-29 cells to IC50 for antiproliferative activity against human MCF7 cells; type: cell-based
[17] = species on record: Homo sapiens; test: Selectivity ratio of IC50 for antiproliferative activity against human DLD-1 cells to IC50 for antiproliferative activity against human Jurkat cells; type: cell-based
[18] = species on record: Homo sapiens; test: Selectivity ratio of IC50 for antiproliferative activity against human DLD-1 cells to IC50 for antiproliferative activity against human MCF7 cells; type: cell-based
[19] = system: CCRF-CEM; test: Potency index, ratio of tryp-tanthrin IC50 to test compound IC50 for antiproliferative activity against human CCRF-CEM cells; type: functional
[20] = system: CCRF-CEM; test: Induction of cell cycle arrest in human CCRF-CEM cells assessed as increase in accumulation at G2/M phase for 24 hrs by flow cytometric analysis; type: functional, cell-based; conditions: dose 8.0 µM
Outline: (§2)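 CCRF-CEM seeded at 0.25x10⁶ cells/mL and treated 24h. Cells were fixed/permeabilised in 70% ethanol for at least 1h, then stained with PI 10 μg/mL plus RNase A 100 μg/mL for 20 min at room temperature in the dark. DNA content was read by flow cytometry, with at least 10000 events, to give subG0, G0-G1, S and G2-M fractions.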

[21] = system: CCRF-CEM; test: Induction of cell cycle arrest in human CCRF-CEM cells assessed as decrease in accumulation at G0-G1 phase for 24 hrs by flow cytometric analysis; type: functional, cell-based; conditions: dose 8.0 µM; outline: as §2
[22] = system: CCRF-CEM; test: Induction of cell cycle arrest in human CCRF-CEM cells assessed as accumulation at G2/M phase at 8 uM for 24 hrs by flow cytometric analysis (reference value: 27%); type: functional; outline: as §2
[23] = system: CCRF-CEM; test: Induction of cell death in human CCRF-CEM cells assessed as increase in fragmented DNA at 4 to 8 uM after 24 hrs followed by compound wash out further incubated for 24 hrs by flow cytometric analysis; type: functional, cell-based; conditions: dose 4-8 µM
Outline: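 Recovery design: CCRF-CEM were treated 24h, then medium was removed by centrifugation, cells were PBS-washed and cultured a further 24h in drug-free complete medium. Cells were then fixed in 70% ethanol and stained with PI 10 μg/mL plus RNase A 100 μg/mL. Flow cytometry scored subG0 cells, those with fragmented DNA, from at least 10000 events.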

[24] = system: CCRF-CEM; test: Induction of G2/M cell cycle arrest in human CCRF-CEM cells assessed as increase in cyclin B1 expression at 8 uM by flow cytometric analysis; type: functional, cell-based; conditions: time 6-24 hrs, TDE = time-dependent effect
Outline: (§3)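 CCRF-CEM exposed to 8 μM for 6, 9, 16 and 24 h. 1×10⁶ cells were fixed in 2% paraformaldehyde, permeabilised in 90% methanol, and stained 30 min with anti-cyclin A or anti-cyclin B1 (1:50), then with secondary (1:200), then PI/RNase A. Flow cytometric MFI was taken in PI-gated G2-M cells and normalised to untreated G2-M cells.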

[25] = system: CCRF-CEM; test: Induction of G2/M cell cycle arrest in human CCRF-CEM cells assessed as increase in cyclin A expression at 8 uM after 6 to 24 hrs by flow cytometric analysis; type: functional, cell-based; conditions: time 6-24 hrs; outline: as §3
[26] = system: CCRF-CEM; test: Inhibition of DNA topoisomerase 2 in human CCRF-CEM cells assessed as increase in gamma-H2Ax expression at 8 uM after 1 to 16 hrs by flow cytometric analysis; type: cell-based; conditions: time 1-16 hrs
Outline: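 CCRF-CEM exposed to 8 μM for 1, 2, 3, 5 and 16 h. Cells were fixed in 2% paraformaldehyde, permeabilised in 90% methanol, and stained with anti-γ-H2AX (1:40) then secondary (1:200), with PI/RNase A counterstain. γ-H2AX immunofluorescence was read by flow cytometry per cell-cycle phase and expressed as delta γ-H2AX.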

[27] = system: HT-29; test: Antiproliferative activity against human HT29 cells assessed as reduction in cell viability after 72 hrs by 4-methylumbelliferyl heptanoate (MUH) fluorescence assay
[28] = system: MCF7; test: Antiproliferative activity against human MCF7 cells assessed as reduction in cell viability after 72 hrs by 4-methylumbelliferyl heptanoate (MUH) fluorescence assay
[29] = system: DLD-1; test: Antiproliferative activity against human DLD-1 cells assessed as reduction in cell viability after 72 hrs by 4-methylumbelliferyl heptanoate (MUH) fluorescence assay
[30] = system: CCRF-CEM; test: Antiproliferative activity against human CCRF-CEM cells assessed as reduction in cell viability at 4 uM after 24 hrs by eosin exclusion dye based light microscopic method
[31] = biological target: T1, DNA topoisomerase 2-alpha; test: Poison activity at human DNA topoisomerase 2 alpha assessed as stabilization of cleavage complex using PBR322 as substrate incubated for 15 mins by ethidium bromide staining based agarose gel electrophoresis method

T1 sequence (P11388 whole entry): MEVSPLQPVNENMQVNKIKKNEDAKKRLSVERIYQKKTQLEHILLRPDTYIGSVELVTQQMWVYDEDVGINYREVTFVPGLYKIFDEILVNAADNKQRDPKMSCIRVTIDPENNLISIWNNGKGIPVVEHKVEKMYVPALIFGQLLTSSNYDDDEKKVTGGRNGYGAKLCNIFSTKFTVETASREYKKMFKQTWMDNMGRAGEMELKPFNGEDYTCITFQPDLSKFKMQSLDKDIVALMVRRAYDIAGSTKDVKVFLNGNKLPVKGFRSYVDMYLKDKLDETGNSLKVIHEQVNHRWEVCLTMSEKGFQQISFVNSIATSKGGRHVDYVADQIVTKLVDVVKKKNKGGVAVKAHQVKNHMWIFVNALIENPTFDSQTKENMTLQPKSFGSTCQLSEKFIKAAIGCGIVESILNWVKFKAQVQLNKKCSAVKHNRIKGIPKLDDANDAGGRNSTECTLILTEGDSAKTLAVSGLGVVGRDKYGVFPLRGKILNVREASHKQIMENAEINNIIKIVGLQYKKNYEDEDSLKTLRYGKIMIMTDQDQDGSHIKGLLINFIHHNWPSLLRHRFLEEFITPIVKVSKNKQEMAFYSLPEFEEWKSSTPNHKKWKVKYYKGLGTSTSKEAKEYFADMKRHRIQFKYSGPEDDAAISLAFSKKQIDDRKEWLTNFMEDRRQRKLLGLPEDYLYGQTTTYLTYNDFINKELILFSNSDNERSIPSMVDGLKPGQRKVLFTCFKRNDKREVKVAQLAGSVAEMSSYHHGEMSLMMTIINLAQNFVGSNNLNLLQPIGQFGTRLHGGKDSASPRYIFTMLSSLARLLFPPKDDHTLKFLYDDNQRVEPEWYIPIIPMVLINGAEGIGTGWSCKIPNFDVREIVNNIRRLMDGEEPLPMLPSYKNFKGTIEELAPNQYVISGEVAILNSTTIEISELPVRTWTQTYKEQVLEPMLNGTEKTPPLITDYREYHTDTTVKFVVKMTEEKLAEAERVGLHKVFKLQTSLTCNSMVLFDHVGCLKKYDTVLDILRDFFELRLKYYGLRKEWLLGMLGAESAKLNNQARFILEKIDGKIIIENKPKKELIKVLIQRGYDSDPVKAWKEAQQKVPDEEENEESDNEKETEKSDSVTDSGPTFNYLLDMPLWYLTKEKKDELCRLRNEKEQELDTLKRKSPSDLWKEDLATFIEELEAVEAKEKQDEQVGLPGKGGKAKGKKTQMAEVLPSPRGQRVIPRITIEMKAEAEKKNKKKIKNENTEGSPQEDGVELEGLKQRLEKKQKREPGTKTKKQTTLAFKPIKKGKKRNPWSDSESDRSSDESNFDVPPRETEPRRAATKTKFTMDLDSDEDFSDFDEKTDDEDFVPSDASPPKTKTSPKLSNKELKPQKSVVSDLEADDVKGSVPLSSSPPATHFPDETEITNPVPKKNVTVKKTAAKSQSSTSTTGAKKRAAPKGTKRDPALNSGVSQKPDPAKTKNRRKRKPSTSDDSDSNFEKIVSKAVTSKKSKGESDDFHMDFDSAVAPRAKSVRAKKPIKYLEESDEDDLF

O=C1c2ccc(N3CCOCC3)cc2-n2c1nc1ccccc1c2=O
inhibition [1]: inactive

O=C1c2ccc(N3CCCCC3)cc2-n2c1nc1ccccc1c2=O
inhibition [1]: inactive

O=C1c2c(N3CCCCC3)cccc2-n2c1nc1ccccc1c2=O
inhibition [1]: inactive

CN1CCN(c2cccc3c2C(=O)c2nc4ccccc4c(=O)n2-3)CC1
IC50 [2]: 114 µM

CCN(CC)c1cccc2c1C(=O)c1nc3ccccc3c(=O)n1-2
inhibition [1]: inactive

O=C1c2ccccc2-n2c1nc1ccccc1c2=O [TRYPTANTHRIN]
inhibition [1]: inactive
IC50 [3]: 44.4 µM
GI50 [3]: 14.5 µM
solubility ([4]; buffer): 91.02 µM (≈ 22.6 µg/mL)

CN(C)CCNc1cccc2c1C(=O)c1nc3ccccc3c(=O)n1-2
IC50 [2]: 26.6 µM
Ratio IC50 [5]: 2.5
Activity [6]: Dose-dependent effect
IC50 [6]: 18.2 µM
Activity [3]: Dose-dependent effect
IC50 [3]: 8.26 µM
GI50 [3]: 1.36 µM
Activity [7]: Dose-dependent effect
IC50 ([7]; CEM/C2, 72 h): 9.16 µM
Activity [8]: Dose-dependent effect
IC50 ([8]; HL-60, 72 h): 11.5 µM
Ratio IC50 [9]: 2
Ratio IC50 [10]: 3
Ratio IC50 [11]: 2
Ratio IC50 [12]: 3
Ratio IC50 [13]: 2
Ratio IC50 [14]: 3
Ratio IC50 [15]: 2
Ratio IC50 [16]: 3
Ratio IC50 [17]: 2
Ratio IC50 [18]: 3
Ratio IC50 [19]: 5
Activity [20]: Dose-dependent effect
Activity [21]: Dose-dependent effect
Activity [22]: 78%
Activity [23]: Active
Activity [24]: Tde
Activity [25]: inactive
inhibition [26]: Active
solubility ([4]; water, read-out: solubility): 996 µM (≈ 333 µg/mL)
Activity [27]: Dose-dependent effect
IC50 ([27]; HT-29, 72 h): 9.4 µM
Activity [28]: Dose-dependent effect
IC50 ([28]; MCF7, 72 h): 30.5 µM
Activity [29]: Dose-dependent effect
IC50 ([29]; DLD-1, 72 h): 7.13 µM
Activity [30]: Active
Activity [31]: inactive

O=C1c2c(N3CCOCC3)cccc2-n2c1nc1ccccc1c2=O
inhibition [1]: inactive

CN1CCN(c2ccc3c(c2)-n2c(nc4ccccc4c2=O)C3=O)CC1
IC50 [2]: 138 µM

CCN(CC)c1ccc2c(c1)-n1c(nc3ccccc3c1=O)C2=O
inhibition [1]: inactive

O=C1c2c(NCCO)cccc2-n2c1nc1ccccc1c2=O
inhibition [1]: inactive
